# Assay outcomes deposited in PubChem BioAssay by SRMLSC.
# This excerpt belongs to a sample that is enriched for hits.
# HCT116 PTEN-null: growth suppressors of cells with PTEN tumor suppressor deletion; 1.2% of 140,000 active; viability, % at 10 µM; HCT116 PTEN-null viability, CellTiter-Glo, 60 h; active compounds read low; AID 827;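 active = viability at or below a set limit, 4 SD under the median of all tested compounds, cut at about 3.7% in these data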;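 note: PTEN knockout HCT116 line with beta catenin targeted HCT116 as companion control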
# HCT116 bCat-KO: beta-catenin-lacking colon tumor cell growth suppression; AID 818; HCT116 beta-catenin knockout viability, CellTiter-Glo, 60 h; active compounds read low; viability, % at 10 µM; 1.5% of 140,000 active;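 active = viability at or under a set limit, the compound median less 4 SD, cut at about 6% in these data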;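 note: 0% = Hyamine 1622 control at 20 µM and 100% = untreated cell control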
# HUVEC prolif 384: inhibitors of human endothelial cell proliferation | HUVEC proliferation, CellTiter-Glo luminescence, 72 h; active compounds read low | viability, % at 10 µM (by protocol) | 1.1% of 86,000 active;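 active = viability at or below 30%; inactive = viability above 30%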;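 note: 100% = median luminescence of DMSO-only cell control wells on each plate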
# H69AR inhibit: blocks growth of human H69AR lung tumor cells | AID 598 | 6% of 85,000 active | H69AR lung tumor viability, ATP luminescence, 72 h; active compounds read low | viability, % at 10 µM;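 active = viability at or below 40%; inactive = viability above 40%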;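 note: multidrug resistant small cell line overexpressing MRP-1 efflux transporter; 100% = mean luminescence of untreated control wells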
# Fibroblast inh: blocks proliferation of human lung fibroblasts | AID 719 | 1.1% of 85,000 active | LL 47 human lung fibroblast viability, ATP luminescence; active compounds read low | viability, % at 10 µM;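 active = viability at or below 50% in the single dose screen; inactive = viability above 50%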;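 note: compound exposure lasted 72 h before the ATP readout; 100% = median luminescence of untreated cell-only wells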
#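 Test system: LL 47 human lung fibroblasts; Quantity: 1,150 cells/well; Buffer or medium: IMEM plus 15% FBS; Dosing: tenfold compound dosing solution, DMSO at 0.1%; Timing: overnight cell rest, 72 h compound treatment at 37 °C; Detection: ATP-based CellTiter-Glo luminescent readout; Read-out basis: viability percentage against median untreated-cell control; Controls: cell-only wells, no compound.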
# An asterisk follows results filed as active; · = no result shown.
SMILES,HCT116 PTEN-null,HCT116 bCat-KO,HUVEC prolif 384,H69AR inhibit,Fibroblast inh
O=C(CCN1Cc2ccccc2C1)c1ccc2c(c1)OCCO2,80.3,77.2,97.7,1.0*,79.1
COc1ccc(C(=O)N/N=C/c2sc3ccccc3c2O)cc1,3.5*,3.3*,·,·,·
CCOc1ccc(S(=O)(=O)Nc2ccccc2SC)cc1,68.0,78.3,80.2,30.5*,84.8
COCCOC(=O)c1c(C)nc(SCC(=O)Nc2ccc(C)cc2)c(C#N)c1-c1ccco1,89.0,95.0,77.1,53.5,87.8
CCC(c1nnnn1Cc1ccco1)N(CCc1ccccc1)Cc1cc2cc(C)ccc2[nH]c1=O (configuration not stated),·,·,75.9,22.2*,87.7
COc1ccc(-c2nc(NC(=O)C3CCN(c4nc5ccccc5o4)CC3)sc2C)cc1,33.5,47.1,59.4,31.9*,85.6
COc1ccc(Cc2nnc3n2N=C(c2cc4ccccc4o2)CS3)cc1OC,·,·,82.1,35.0*,94.1
CCN(CC)C(=O)C(=O)N/N=C/c1ccc(C(=O)OC)cc1,102.0,92.8,·,·,·
Cc1c(C(=O)Nc2ccncc2)sc2nc(-c3ccc(F)cc3)cn12,35.9,48.2,28.9*,17.0*,76.1
COc1cc(/C=C/C(=O)c2ccc(NS(=O)(=O)c3ccc(C)cc3)cc2)ccc1OC(F)F,2.9*,4.8*,·,·,·
c1cn(CCCNc2ncnc3sc4c(c23)CCC4)cn1,88.4,103.2,90.5,89.0,88.3
O=C(Nc1ccc(N2CCOCC2)cc1)c1ccc2nc(-c3ccco3)c(-c3ccco3)nc2c1,82.7,98.1,51.6,29.3*,82.6
CC(C)(C)c1nn(-c2ccccc2)c2[nH]c(=O)c(CNCc3ccco3)cc12,24.1,35.7,44.4,7.8*,100.4
COc1ccc(NC2=CC(=O)N(C)C2=O)cc1,103.2,104.1,·,·,·
COc1ccc(-c2cn3c(C)c(C(=O)NCc4ccc5c(c4)OCO5)sc3n2)cc1,·,·,83.3,87.6,95.0
O=C(Nc1ccc(Cl)cc1)N1CCCN(Cc2ccccc2F)C1,60.5,60.7,90.8,77.4,92.6
COc1ccc(Cl)cc1NC(=O)C(C)N(C)Cc1ccc(C(F)(F)F)cc1 (configuration not stated),33.6,25.6,·,·,·
CCC(C)(C)n1nnnc1C(c1cc2ccc(OC)cc2[nH]c1=O)N1CCc2ccccc2C1 (configuration not stated),2.9*,10.2,74.7,80.7,76.0
O=C(Oc1cccc(/C=N/Nc2nc(Nc3ccccc3)nc(N3CCOCC3)n2)c1)c1ccco1,23.7,32.9,·,·,·
O=C1c2ccccc2C(=O)c2c1ccc1c(=O)n(C3CCCCC3)[nH]c21,22.5,7.0,3.2*,36.0*,·
O=C(Cc1ccc(Br)cc1)Nc1ccccc1Cl,98.4,106.1,·,·,·
Cc1ccc(-n2nc(C)c3c(C(=O)OCC(=O)N(C)C4CCS(=O)(=O)C4)cc(-c4ccccc4)nc32)cc1 (configuration not stated),66.9,72.5,·,·,·
CCN(CC)c1ccc(/C=C(/C#N)c2nc3ccccc3[nH]2)c(OC(C)C)c1,24.8,34.5,·,·,·
O=C(CSC1=NCCN1)NC12CC3CC(CC(C3)C1)C2,16.4,6.2,89.3,15.5*,95.9
CC(C)(C)c1ccc(OCC(=O)N/N=C/c2ccc(N3CCOCC3)cc2)cc1,71.1,86.4,·,·,·
SMILES,HCT116 PTEN-null,HCT116 bCat-KO,HUVEC prolif 384,H69AR inhibit,Fibroblast inh
O=C(NC1CCCCC1)N(CCN1CCOCC1)Cc1cc2cc3c(cc2[nH]c1=O)OCCO3,87.4,89.9,84.9,79.7,86.5
COc1ccc(NS(=O)(=O)c2cccc(NC(=O)c3ccc(S(=O)(=O)N4CCCCCC4)cc3)c2)cc1,13.2,11.0,·,·,·
CC(C)OC(=O)c1nnc(Cc2ccc(F)cc2)o1,100.7,100.6,101.5,106.3,98.5
COCCNC(=S)N/N=C(\C)c1ccccc1O,8.2,4.2*,·,·,·
CCSc1ccc(NC(=O)c2cccnc2)cc1,84.5,93.5,105.0,33.1*,100.4
CCOC(=O)c1c(NC(=O)Cn2cnc3scc(-c4ccc(C)cc4)c3c2=O)sc(C)c1C,88.8,89.1,·,·,·
C/C(=N\NC(=O)CC(C)C)c1ccc(N2CCCCC2)cc1,95.5,98.8,·,·,·
CC(C(=O)Nc1sc2c(c1C(=O)NCc1ccco1)CCCC2)N1C(=O)c2ccccc2C1=O (configuration not stated),104.5,108.9,85.1,23.5*,99.7
COc1cc2c(cc1NC(=O)c1cccc(S(=O)(=O)N(C)C)c1)oc1ccccc12,72.6,75.9,·,·,·
CCCNC(=O)[C@H](Cc1c[nH]c2ccccc12)NC(=O)c1ccccc1Cl,91.8,81.5,·,·,·
